Reference: publication PMC5860981 (Journal of immunology (Baltimore, Md. : 1950), 2018)

Key:
Assay type in all cases: cell-based, human
NETs = experiment: Detection of LL-37 in NETs by immunofluorescence microscopy; details: 100 μM, PMA-induced NETs, antibody specific for native LL-37
Summary of the method: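 Human neutrophils, hypotonically lysed to remove RBCs, seeded at 1 × 10^5 cells on 1% BSA-treated coverslips, 30 min at 37 °C, 5% CO2. Where indicated, 100 μM PAD inhibitor. NETs induced with 25 nM PMA, 3 h. Fixed in 3.7% paraformaldehyde; mouse anti-LL-37 (1:50, 1 h RT), Alexa-Fluor-647 anti-mouse (1:1000, 45 min), Hoechst 1 μg/mL; imaged at 20×.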

neutrophils = experiment: PMA-induced NET formation in neutrophils; details: 100 μM, neutrophils stimulated with 25 nM PMA 3 h
pDCs = experiment: pDC stimulation with NETs

Question: For `NC(=O)[C@H](CCCN=C(N)CCl)NC(=O)c1ccccc1` [Cl-A, Cl-amidine], which “LL-37 fluorescence spots relative to amount of NETs, versus no inhibitor” value (NETs) is on record?
Answer: 3 times

Question: And the “NET formation and levels of citrullination” value (neutrophils)?
Answer: reduced both the levels of citrullination (Figure S3) and NET formation

Question: And the “IL-6 in conditioned medium from pDCs treated with NETs generated in the presence of inhibitor” value (pDCs; 100 μM inhibitor, ELISA)?
Answer: substantial amount of IL-6

Question: And the “MxA expression in pDCs exposed to NETs pre-treated with inhibitor” value (pDCs; NETs from neutrophils given 100 μM inhibitor before PMA, real-time PCR)?
Answer: upregulated markedly
